UPR CHOP act – apoptotic UPR (CHOP) activation; CHO-CHOP luciferase reporter, luminescence; percent of tunicamycin response over DMSO baseline; activation, % at 10 µM; actives 0.34% (n = 330,000);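 active means at 10 µM dose, activation of 40% or more, normalized to positive control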;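 further: 100% = tunicamycin at 10 µg/mL and 0% = DMSO alone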
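System: CHO CHOP reporter cells. Amount: 500 cells per well. Buffer or medium: F12 medium, 10% FBS. Compound dosing: one dose, 10 µM in 0.5% DMSO. Incubation: 6 h compound exposure at 37 °C after overnight seeding. Technique: Steady-Glo luciferase luminescence. Benchmarks: tunicamycin and DMSO controls.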
CHOP inh – blocks CHOP induction under ER stress; CHO-K1 CHOP-promoter luciferase, tunicamycin-induced, 15-18 h; AID 2732; inhibition, % at 10 µM; actives 3.8% (n = 220,000);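 active means compounds that reduced the stress-induced luciferase reporter signal by more than about 70% of percent inhibition, limit read from the data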;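 further: 0% = tunicamycin plus vehicle and 100% = wells without tunicamycin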
XBP1 UPR activ – adaptive UPR (XBP1) activation | CHO-XBP1 luciferase reporter, IRE1-XBP1 UPR activation, luminescence; percent of tunicamycin response, DMSO as zero | activation, % at 20 µM | AID 463104 | actives 0.33% (n = 330,000);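 active means versus positive control, 20 µM dose yields 30% or more activation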;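 further: 100% = tunicamycin at 10 µg/mL and 0% = DMSO only wells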
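Assay system: IRE1-XBP1 luciferase reporter CHO line. Input: 1000 cells/well. Buffer or medium: F12 with 10% serum. Doses: 20 µM, 1% DMSO. Times: overnight seeding at 37 °C, 6 h compound treatment at 37 °C. Technique: Steady-Glo luciferase glow luminescence, 10 min after reagent addition.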
Bfl-1 A1 inh – inhibitors of the anti-apoptotic protein A1, read as caspase activation; caspase activation, % (concentration not given with the values); actives 0.066% (n = 330,000); MEF A1-2A-BIM cells, Caspase-Glo 3/7 luminescence, 3 h; percent of clofoctol response, vehicle zero;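 active means over half of replicate activation scores above 10%, or exactly half above 10 with the replicate mean above 10; inconclusive means replicate mean below 10 yet half the replicates above 10; inactive means over half of replicates below 10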
CHOP confirm – confirmation of CHOP induction inhibitors. shares compounds with CHOP inh. CHO-CHOP promoter luciferase reporter, tunicamycin-induced, luminescence. inhibition, % at 10 µM. actives 45% (n = 2,100);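 active means mean of three repeat readings of reporter signal inhibition above a set limit, cut at about 70% in these data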;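 further: 0% = tunicamycin plus vehicle and 100% = wells lacking tunicamycin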
* marks the source's active call; other numbers are inactive results. Many of the other results were omitted from the sample, so hits are more common in it than they were.

For O=C(C1CCN(S(=O)(=O)c2cc(Cl)ccc2Cl)CC1)N1CCOCC1 the results were UPR CHOP act -0.1, XBP1 UPR activ -5.9 and Bfl-1 A1 inh 1.7.
`O=C(CCNc1ccc(Br)cc1)c1cccc([N+](=O)[O-])c1` gave UPR CHOP act 1.5, CHOP inh -27.8, XBP1 UPR activ -1.0 and Bfl-1 A1 inh 1.2.
O=C(NCC1CCCO1)c1ccc2c(=O)n(Cc3ccc(Cl)cc3)c(=S)[nH]c2c1 (configuration not stated) was read as UPR CHOP act 1.6, CHOP inh 102.8*, XBP1 UPR activ 0.4, Bfl-1 A1 inh 1.0 and CHOP confirm -0.2.
For O=S(=O)(c1cccc2c(I)cccc12)N1CCCNCC1 the results were CHOP inh 1.7.
`CN(CC(=O)NCc1ccncc1)S(=O)(=O)c1cc(Cl)ccc1Cl` gave UPR CHOP act 2.4, XBP1 UPR activ 1.0 and Bfl-1 A1 inh 0.9.
Cn1c(=O)[nH]c(=O)c2c1nc([N+](=O)[O-])n2Cc1ccccc1 was read as UPR CHOP act -7.9, CHOP inh 106.5*, XBP1 UPR activ -8.8, Bfl-1 A1 inh 0.3 and CHOP confirm 121.3*.
Screening Cc1cccc(NC(=O)c2ccc(F)c(S(=O)(=O)N3CCC4(CC3)OCCO4)c2)c1 returned UPR CHOP act 0.4, XBP1 UPR activ 0.1 and Bfl-1 A1 inh -2.2.
O=C1C(=C2SCCCS2)CC/C1=C\c1ccc(F)cc1 was read as UPR CHOP act -11.6, CHOP inh 107.6*, XBP1 UPR activ -8.8, Bfl-1 A1 inh -6.5 and CHOP confirm 114.6*.
For O=C(CSc1nc2ccccc2[nH]1)NCc1ccccc1 the results were UPR CHOP act -0.6, XBP1 UPR activ -1.5 and Bfl-1 A1 inh -0.1.
`Cc1ccc(C(=O)NCCOc2ccc(Cl)cc2)cc1` gave UPR CHOP act 3.5, XBP1 UPR activ 4.5 and Bfl-1 A1 inh 0.9.
`CCCCCCCCCS(=O)(=O)N/N=C/c1cccc([N+](=O)[O-])c1` gave UPR CHOP act -0.7, CHOP inh 98.7*, XBP1 UPR activ -1.2, Bfl-1 A1 inh -1.4 and CHOP confirm 96.9*.
Screening On1c(-c2ccccc2Cl)nc2ccccc21 returned UPR CHOP act 2.1, CHOP inh -1.2, XBP1 UPR activ -2.0 and Bfl-1 A1 inh 0.8.
Screening Oc1ccc(Br)cc1-c1cc(-c2ccccc2F)[nH]n1 returned UPR CHOP act 4.9, CHOP inh 98.3*, XBP1 UPR activ 3.3, Bfl-1 A1 inh -0.4 and CHOP confirm 99.7*.
CCN(CC)CCCNC1CCS(=O)(=O)C1 (configuration not stated) was read as UPR CHOP act 0.2, CHOP inh 12.5, XBP1 UPR activ 1.3 and Bfl-1 A1 inh -0.5.
C/C(=N\NC(=O)CC1N=C(Cc2ccccc2)NNC1=O)c1ccc(Cl)cc1Cl (configuration not stated) was read as UPR CHOP act 0.5, CHOP inh 98.9*, XBP1 UPR activ 2.7, Bfl-1 A1 inh 0.0 and CHOP confirm 28.5.
`COc1ccc(N/N=C(\C=N\O)C(=O)c2ccc(OC)cc2)cc1` gave UPR CHOP act -0.6, XBP1 UPR activ 24.3, Bfl-1 A1 inh 0.4 and CHOP confirm 73.3*.
For CCCCn1c(N2CCC(Cc3ccccc3)CC2)nc2c1c(=O)[nH]c(=O)n2C the results were UPR CHOP act 4.8, CHOP inh 97.3*, XBP1 UPR activ 1.3, Bfl-1 A1 inh 0.0 and CHOP confirm 102.7*.
For C=C(C(=O)c1ccccc1)C(C)C(=C)C(=O)c1ccccc1 the results were CHOP inh 99.5*, Bfl-1 A1 inh 1.7 and CHOP confirm 109.7*.
Cc1cccc2cc3c(N)c(C#N)sc3nc12 was read as UPR CHOP act -0.2, CHOP inh 99.3*, XBP1 UPR activ 1.2, Bfl-1 A1 inh 0.0 and CHOP confirm 69.5*.
Screening COc1ccc(/C=C2/SC(=S)N(CCCC(=O)Nc3ccc(O)cc3)C2=O)cc1 returned UPR CHOP act -6.1, CHOP inh 98.6*, XBP1 UPR activ -3.1, Bfl-1 A1 inh -0.6 and CHOP confirm 118.5*.
COc1ccc(-c2cnnc(N/N=C/c3ccc(O)c(O)c3)n2)cc1 was read as UPR CHOP act 0.1, CHOP inh 36.8, XBP1 UPR activ -1.2 and Bfl-1 A1 inh -0.6.
Screening O=C(Nc1ccc(F)cc1)Nc1ccc(N2CCCC2)c(S(=O)(=O)Nc2ccccc2Cl)c1 returned UPR CHOP act 9.8, CHOP inh 96.5*, XBP1 UPR activ 6.2, Bfl-1 A1 inh -1.9 and CHOP confirm 90.7*.
Cc1cc(=O)nc2c3ccccc3n(C(C)C(=O)Nc3cc(F)ccc3F)n12 (configuration not stated) was read as UPR CHOP act 1.6, CHOP inh 14.4, XBP1 UPR activ -3.6 and Bfl-1 A1 inh 1.4.
Screening CCOc1ccc(CCNC(=O)COc2cccc(-n3cnnn3)c2)cc1OCC returned UPR CHOP act -1.4, XBP1 UPR activ -1.3 and Bfl-1 A1 inh -1.2.
For O=C(COC(=O)CC1CC2CCC1C2)Nc1c(F)cccc1F (configuration not stated) the results were UPR CHOP act 0.4, CHOP inh 9.9, XBP1 UPR activ -4.2 and Bfl-1 A1 inh -0.7.
For CC(=O)NCCOC(=O)Nc1cccnc1 the results were UPR CHOP act 1.5, CHOP inh 6.1, XBP1 UPR activ -4.7 and Bfl-1 A1 inh -0.4.
Cc1cc(OCC(=O)N(Cc2cccs2)C2CCS(=O)(=O)C2)ccc1Cl (configuration not stated) was read as UPR CHOP act -0.2 and XBP1 UPR activ -0.7.
Screening O=C(N/N=C/c1ccc(N2CCCCC2)o1)c1ccccc1[N+](=O)[O-] returned UPR CHOP act -1.1, CHOP inh 34.6, XBP1 UPR activ -4.0 and Bfl-1 A1 inh inconclusive.
Screening C/C(=N\NC(=O)c1c[nH]c2ccccc12)c1ccccn1 returned UPR CHOP act -2.1, CHOP inh 59.2, XBP1 UPR activ -1.0 and Bfl-1 A1 inh -2.1.
`COc1ccccc1/C=C\C=N\n1c(C2CCCCC2)n[nH]c1=S` gave UPR CHOP act -0.4, CHOP inh 108.0*, XBP1 UPR activ 1.8, Bfl-1 A1 inh -0.3 and CHOP confirm 2.6.
Screening O=C(Nc1ccc(OC(F)F)c(Cl)c1)Nc1ccc2c(c1)OCO2 returned UPR CHOP act 2.8, CHOP inh 106.0*, XBP1 UPR activ 5.1, Bfl-1 A1 inh -0.1 and CHOP confirm 66.6.
Screening Cc1ccc(-c2nnc(Cc3ccc(Cl)cc3)o2)cc1 returned UPR CHOP act 2.0, CHOP inh 57.2, XBP1 UPR activ 4.5 and Bfl-1 A1 inh -1.1.

Screens from PubChem.
